# Screening results (PubChem)
# A selection: hits, their analogues and other compounds. The true share with any hit is near 1.6%.
# Apaf1 inhib: blocks human Apaf-1 apoptosome activity; reconstituted apoptosome caspase-3 activity, DEVD-Rh110 fluorescence; inhibition, % at 20 µM; hit rate 0.71% among 330,000; active = inhibition of at least 40% at 20 µM
#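 Material: reconstituted apoptosome with Apaf-1, cytochrome c, caspase-9, procaspase-3, dATP. Technique: Rh110 fluorescence intensity. Buffer or medium: pH 7.5 Hepes buffer with CHAPS, BSA, DTT. Times: 30 min plus 50 min, RT.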
# PAD4 FP inh: PAD4 (human) enzyme inhibition | Q9UM07 | recombinant PAD4, RCA probe fluorescence polarization | inhibition, % at 6.36 µM | hit rate 0.41% among 330,000 | AID 485272;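 active = percent inhibition above a cutoff equal to the mean of all tested compounds plus 3 SD, cut at about 15% in these data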
# Target sequence (Q9UM07 whole entry, looked up): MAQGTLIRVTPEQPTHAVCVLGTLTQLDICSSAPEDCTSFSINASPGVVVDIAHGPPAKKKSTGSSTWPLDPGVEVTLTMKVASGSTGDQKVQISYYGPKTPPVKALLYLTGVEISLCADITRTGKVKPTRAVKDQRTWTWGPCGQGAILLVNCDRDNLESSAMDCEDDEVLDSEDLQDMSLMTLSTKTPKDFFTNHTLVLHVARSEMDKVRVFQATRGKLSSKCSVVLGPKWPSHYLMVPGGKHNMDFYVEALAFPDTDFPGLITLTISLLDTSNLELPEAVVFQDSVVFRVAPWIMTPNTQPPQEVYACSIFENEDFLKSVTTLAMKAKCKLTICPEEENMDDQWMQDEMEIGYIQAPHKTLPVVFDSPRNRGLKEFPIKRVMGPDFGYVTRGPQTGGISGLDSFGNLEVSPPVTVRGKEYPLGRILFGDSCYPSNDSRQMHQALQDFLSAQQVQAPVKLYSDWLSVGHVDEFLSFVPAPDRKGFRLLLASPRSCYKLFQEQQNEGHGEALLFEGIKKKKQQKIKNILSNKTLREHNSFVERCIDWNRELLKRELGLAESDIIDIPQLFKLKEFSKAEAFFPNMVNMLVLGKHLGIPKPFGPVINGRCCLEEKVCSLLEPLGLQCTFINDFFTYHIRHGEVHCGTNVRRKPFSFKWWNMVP
# JMJD2C inh: human JMJD2C demethylase inhibition; inhibition, % at 2.35 µM; GST-JMJD2C(1-420) H3K9me3 demethylation, DELFIA europium; AID 2099; hit rate 0.069% among 330,000; Q9H3R0;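 active = more than half of a compound's replicate wells show inhibition beyond 50%, single wells judged on their own value; inconclusive = some, but no more than half, of replicates pass 50% inhibition; inactive = no replicate passes 50% inhibition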;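 note: signal counts dimethyl H3K9 product captured on neutravidin plate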
# TDP2 absorb: TDP2 (human) inhibition, absorbance primary screen. O95551. recombinant TDP2, T5PNP hydrolysis, p-nitrophenol absorbance 415 nm. inhibition, % at 12.8 µM. hit rate 0.34% among 370,000;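 active = inhibition above the mean of all tested compounds plus 3 SD, set per campaign, cut at about 25% in these data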
#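 Assay system: Recombinant human TDP2 | Quantity: 120 nM TDP2 per well | Incubation: 2 h at 37 °C | Signal: Epi absorbance | Evaluation: Percent inhibition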
# SUMO HTRF inh: inhibitors of human SUMOylation (UBC9). P63279. HTRF SUMOylation assay, SAE1/SAE2 + UBC9, in vitro. inhibition, % at 35 µM. hit rate 0.36% among 290,000; in the data active = inhibition above about 50%, passing the limit was not always enough; inconclusive = no clear call, values can overlap the other calls
# GSTO1 counter: GSTO1 inhibition, counter-screen for RBBP9 inhibitors. P78417. recombinant GSTO1, activity-based probe fluorescence polarization. inhibition, % at 5.96 µM. hit rate 1.1% among 300,000. AID 1974;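 active = inhibition above the campaign mean inhibition plus 3 SD, cut at about 35% in these data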
# Numbers stand for hits; n = inactive; u = inconclusive; x = no result shown.
SMILES,Apaf1 inhib,PAD4 FP inh,JMJD2C inh,TDP2 absorb,SUMO HTRF inh,GSTO1 counter
CCOC(=O)CC[C@@H]1CC[C@]2(CCCN(Cc3ccccn3)C2)O1,x,x,x,n,x,x
COC(=O)[C@H]1C[C@@]2(C)c3ccccc3N[C@H]2N1,x,x,x,n,x,x
CCC1(c2ccccc2)C(=O)N(C)C(=O)N(C)C1=O,n,n,n,n,n,n
CN1CCc2nc(N)c(C#N)c(-c3ccccc3)c2C1,n,n,n,n,n,35.8
Cc1ccc(N2C(=O)NC(=O)/C(=C/c3cnn(-c4ccc(C)cc4)c3)C2=O)cc1,n,n,n,n,n,n
Fc1ccc(C(OCCN2CCN(CCCc3ccccc3)CC2)c2ccc(F)cc2)cc1,55.9,n,n,n,x,n
O=C1C=C(N2CC2)c2ccccc2C1=O,x,x,x,52.0,x,x
CCC(C)N1C(=O)/C(=C/c2ccc3c(c2)CCN3CCCCl)C(=O)NC1=S (configuration not stated),x,n,n,n,n,36.7
COc1ccc2c(c1)NP(=S)(Oc1ccccc1)N2 (configuration not stated),50.1,n,n,n,52.8,n
CN[C@H]1C[C@H]2O[C@@](C)([C@H]1OC)n1c3ccccc3c3c4c(c5c6ccccc6n2c5c31)C(=O)NC4,50.8,n,x,x,n,n
CN1CCN(c2ccc(N)cc2)CC1,n,n,n,n,n,n
Cn1cccc1/C=C1/C(=O)NC(=O)N(Cc2ccccc2)C1=O,n,n,n,n,n,n
COc1ccc(Cc2cn(C)c(N)n2)cc1,x,x,x,n,x,x
CN1C(=O)N(C)C(=O)C2(Sc3ccccc3C2=O)C1=O,n,n,n,26.8,n,n
Cc1cccn2c(NCC3CCCO3)c(C(C)C)nc12 (configuration not stated),n,n,n,n,n,n
CCOc1ccc(N2C(=O)/C(=C/c3ccco3)C(=O)NC2=S)cc1,n,n,n,x,n,n
O=C1NC(=O)N(Cc2ccco2)C(=O)/C1=C/c1cccn1CCOc1ccccc1Cl,n,n,n,n,65.6,n
Cc1cc(O)c2c(c1)C(=O)[C@@]13C(=C2O)C(=O)[C@H]2C(O)[C@@H]1[C@H]1C(O)[C@@H]3C(=O)C3=C(O)c4c(O)cc(C)cc4C(=O)[C@@]312 (some centres not stated),x,x,x,n,x,x
CN1C(=O)C(Cc2ccc(OCc3ccccc3)cc2)C(=O)N(C)C1=O,n,n,50.5,n,n,n
O=C(NCCN1CCC2(CC1)C(=O)NCN2c1ccccc1)c1ccc(F)c(F)c1,x,x,x,n,x,x
CCOC(=O)C1=CC(=C2C(=O)N(CC)C(=S)N(CC)C2=O)c2ccccc2O1,n,n,52.6,n,n,n
O=C1NC(=O)C(=Cc2cc3c(cc2[N+](=O)[O-])OCO3)C(=O)N1,n,n,n,n,98.6,n
Cc1cc(C=C2C(=O)NC(=S)NC2=O)c(C)n1-c1ccc2c(c1)OCO2,n,n,n,n,78.6,n
C=CCCC(NC(=O)OCc1ccccc1)P(=O)(Oc1ccccc1)Oc1ccccc1 (configuration not stated),x,x,x,n,x,x
N#CCC[C@@H]1CC[C@]2(CCCN(Cc3ccncc3)C2)O1,x,x,x,n,x,x
SMILES,Apaf1 inhib,PAD4 FP inh,JMJD2C inh,TDP2 absorb,SUMO HTRF inh,GSTO1 counter
O=C1NC(=O)N(c2ccccc2)C(=O)/C1=C\c1ccc([N+](=O)[O-])s1,n,n,n,n,55.4,n
Nc1c(C(=O)NCCN2CCOCC2)c2nc3ccccc3nc2n1Cc1ccccc1,82.3,n,n,n,n,n
C=CCN1C(=O)NC(=O)C(Cc2ccc(OC)c(OC)c2)C1=O (configuration not stated),n,n,n,n,n,n
CCOc1cc(-c2nc3c(C)cccn3c2NCC2CCCO2)ccc1O (configuration not stated),n,n,n,n,52.1,n
CC(C)c1ccc(-n2c(O)c(/C=N/NC(=O)c3ccccc3O)c(=O)[nH]c2=S)cc1,n,n,n,n,65.6,n
c1ccc(Cn2nnnc2C2CN=C(c3ccccc3)c3ccccc3N2)cc1 (configuration not stated),x,x,x,n,x,x
Cc1ccc2c(c1Cl)NC(C(=O)O)C1CC(Sc3ccccc3[N+](=O)[O-])C(Cl)C21 (configuration not stated),n,n,n,x,n,36.4
O=C1NC(=O)N(CCC2=CCCCC2)C(=O)/C1=C/c1ccc(O)cc1,n,n,n,n,n,35.4
N#C/C(=C(/O)c1ccc(S(=O)(=O)N(CCCl)CCCl)cc1)c1nc2ccccc2[nH]1,n,n,n,n,52.9,n
CN1CCN(c2ccc3nccnc3c2)CC1,n,n,n,n,58.4,n
Cc1ccc(N2C(=O)NC(=O)/C(=C/c3ccoc3)C2=O)cc1,x,x,x,n,55.5,x
O=C1c2ccccc2-c2cc3ccccc3cc21,x,x,x,n,x,x
O=C1NC(=O)N(Cc2ccc(F)cc2)C(=O)/C1=C\C=C\c1ccco1,n,n,68.8,n,n,n
CC(=O)N1c2ccccc2C(c2ccccc2)=NCC1C(=O)NC1CCCCC1 (configuration not stated),x,x,x,n,x,x
Cc1cc2c(C(C)C)c(O)c(O)c(C=O)c2c(O)c1-c1c(C)cc2c(C(C)C)c(O)c(O)c(C=O)c2c1O,x,x,u,n,94.9,x
Cc1ccccc1N1C(=O)/C(=C/c2ccco2)C(=O)NC1=S,x,n,n,x,97.2,35.7
O=C(O)c1cccc2c1NC(c1cccc([N+](=O)[O-])c1)C1CC(Sc3ccccc3[N+](=O)[O-])C(Cl)C21 (configuration not stated),n,x,n,n,x,x
CN1CCN(c2ccc(C=O)cc2)CC1,n,n,59.1,n,n,n
O=C(N/N=C/c1c(O)n(C2CCCCC2)c(=S)[nH]c1=O)c1ccccc1O,n,n,n,n,x,n
O=C1NC(=O)N(Cc2ccccc2)C(=O)/C1=C\c1ccco1,n,n,n,n,n,n
O=C1NC(=O)C(=Cc2ccccc2[N+](=O)[O-])C(=O)N1,x,x,x,n,x,x
CC(c1ccccc1)n1cc(C(=O)NC2CCCC2)nn1 (configuration not stated),x,x,x,n,x,x
Cc1c(N=Nc2c(O)n(C)c(=O)n(C)c2=O)c(=O)n(-c2ccccc2)n1C,n,n,n,n,n,39.1
COC(=O)[C@@]1(O)c2c(oc3cccc(O)c3c2=O)C=C[C@H]1O,x,x,x,n,x,x
COc1cc(CC2C(=O)N(C)C(=O)N(C)C2=O)ccc1OCc1ccccc1,n,n,52.5,n,n,n
O=C1NC(=O)N(Cc2ccccc2)C(=O)/C1=C\N1CCCc2ccccc21,n,n,n,n,n,38.1
CN1CCc2nc3sc(C#N)c(N)c3c(-c3cccs3)c2C1,n,n,n,n,n,n
Cn1cccc1/C=C1\C(=O)NC(=O)N(Cc2ccccc2)C1=O,n,n,n,n,n,n
